In the data set the test system is MS2 coat protein. Briefly: apparent Kd, MS2 coat protein; higher = weaker binding; RNA-MaP array; FMN 200 µM where present. A digest of the protocol:
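Designs were transcribed by stalled E. coli RNA polymerase on Illumina sequencing-chip clusters. They were titrated with SNAP-549-labelled MS2 coat protein from 0.7 or 1.5 nM, doubling to 3 µM, in 100 mM Tris-HCl pH 7.5, 80 mM KCl, 4 mM MgCl2, BSA, DTT, yeast tRNA and Tween-20, without and then with constant ligand. The apparent Kd is the median of filtered per-cluster fits after normalisation of green signal to red-channel RNA signal and control-cluster median Fmax.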

Setting [1] is: designed as: OFF switch for flavin mononucleotide, no ligand.
The mark [2] stands for this setting: ligand present: flavin mononucleotide, designed as: OFF switch for flavin mononucleotide.
Setting [3] is: designed as: ON switch for flavin mononucleotide, no ligand.
[4] abbreviates: ligand present: flavin mononucleotide, designed as: ON switch for flavin mononucleotide.

Turning to “AGAGGACAUGAGGAUCACCCAUGUAAGGAUAUGCGGAGAGUUUGGAGAGGUCGGGUAGGCAGAAGGUACAGGAG”, the “apparent Kd” value is 65.1 nM under setting [1] and 91.7 nM under setting [2].

“UGGUACAUCGGAGGAUAUCAUGUAAAUACAUGAGGAUCACCCAUGUCGAUGGAGACAUCGGAGAUUGAGAAGGCCGAUGUACCG”: the “apparent Kd” value stood at 166 nM under setting [3] and 8.66 nM under setting [4].

For the sequence “GUAGCAUACCAAGGAUAUUCAUAUAAUAAGUAAACAUGAGGAUCACCCAUGUAGUGAGAGCCUUGGGAGAAGGUGGAAUGCUAC”, the “apparent Kd” value under setting [3] turned out to be 16.6 nM and the “apparent Kd” value under setting [4] is 18.3 nM.

Take “AGCUGUGGCAGAGGAUAUACUACUAUAAUCCAUUGCAAAUAGCGAUGGACAUGAGGAUCACCCAUGUAGAAGGCUGUCACAGCA”: the “apparent Kd” value by setting is: under setting [1], 45.6 nM; under setting [2], 176 nM.

Consider “GCAUUGAGUGUGAGGAUAUGCUGGUCCUUGGAUCAGCAGAAGGCACAUGAGGAUCACCCAUGUGAAUACAAUGC”, for which the “apparent Kd” value reads like this: under setting [1], 20.9 nM; under setting [2], 116 nM.

For the sequence “CAUCCACAUGAGGAUCACCCAUGUGAGGAUAUGAUACUAUGUACUUCGGUACAUAGUAUCAGAAGGCACAGGUG”, the “apparent Kd” value under setting [1] is 120 nM and the “apparent Kd” value under setting [2] amounted to 37.4 nM.

As to “GUUAUAUUUAGUUCAUACUAUAUGAUAGAAGGUGAAAUAUAGACAUGAGGAUCACCCAUGUAAUUCAAGGAUAUGUAGUUACUC”, the “apparent Kd” value is, setting by setting: under setting [3], 29.9 nM; under setting [4], 21.5 nM.

On to “UGUGUGAGACAGGAUAUGCCGGAUAUAUUACUGGUAGAAGGGUCUACAUGAGGAUCACCCAUGUGGCCGGCCGG”, for which the “apparent Kd” value is, setting by setting: under setting [1], 18 nM; under setting [2], 29.1 nM.

Regarding “AUCCGACAUGAGGAUCACCCAUGUCAGGAUAUGGACUGACACCCAAAGGGUGGAGGAACCAGAAGGGACUGGGC”, the “apparent Kd” value runs as follows: under setting [1], 36 nM; under setting [2], 68.1 nM.

“GAUGGACAUGAGGAUCACCCAUGUCAGGAUAUUGUUUGUGGCUAGUUUUGGUUACGGGCGAGAAGGGACUCGUC”: the “apparent Kd” value under setting [1] stood at 22.6 nM and the “apparent Kd” value under setting [2] was 20.7 nM.

For “UAAUCUCAGAUAGGAUAUAUAGGAUAACUUAAGACCUAACAUGAGGAUCACCCAUGUGAUUAUUCGUAGAAGGAUCAUUGAACU”, the “apparent Kd” value under setting [3] was found to be 254 nM and the “apparent Kd” value under setting [4] was found to be 251 nM.

As for “CACCGUUACCGAGGAUAUCGUACAUGAGGAUCACCCAUGUAAUAAAUGAGAAUUUCGGAUGUAUGCGAGAAGGCGGGAAUCGGC”, the “apparent Kd” value is, setting by setting: under setting [1], 34.1 nM; under setting [2], 29.8 nM.

Take “GGAAUACAUGAGGAUCACCCAUGUAAGGAUAUGCUGAAUAACACGGAAUAAUCGUGCAGCAGAAGGUACAAAGG”: the “apparent Kd” value by setting is: under setting [1], 145 nM; under setting [2], 111 nM.

Take “UAAUAAAGUGUGAGGAUAUGCUGGUCGAUAGAUCAGCAGAAGGCACAUGAGGAUCACCCAUGUAAUAUAUUUUA”: the “apparent Kd” value reads like this: under setting [1], 57.9 nM; under setting [2], 247 nM.

For “UAAUAAUAGCAAGGAUAUAGUUAUUAUAAUAUACUAGAAGGUGCACAUGAGGAUCACCCAUGUUUUAUAAUUUGUAAUUUAAAU”, the “apparent Kd” value under setting [1] was determined as 29 nM and the “apparent Kd” value under setting [2] amounted to 22.4 nM.

Consider “ACCUUACAUGAGGAUCACCCAUGUCAGGAUAUCUCGGGCGGCUGAGGACCAGCCGCCCAGAGAAGGGACGAGGA”, for which the “apparent Kd” value turned out to be 14.7 nM under setting [1] and 15.3 nM under setting [2].

For the sequence “GUGUACGGAGGAUAUGUAUGGGCAGGCUGACCUGCAGCUUCACAUGAGGAUCACCCAUGUAGAAGGCUGUGCAC”, the “apparent Kd” value worked out at 12.1 nM under setting [1] and 24.2 nM under setting [2].

“UGGGUGGUAUGAGGAUAUGCGCGCGAAACGCGCGCAGAAGGCAUGUCAAUAGACAUGAGGAUCACCCAUGUAUUAUCCAUCCAA”: the “apparent Kd” value reads like this: under setting [3], 412 nM; under setting [4], 28.3 nM.

“GGGUUCAUCGGAGGAUAUCAUGUAAAUACAUGAGGAUCACCCAUGUCGAUGGAGACAUCGGAGAUUGAGAAGGCCGAUGUACCG”: the “apparent Kd” value reads like this: under setting [3], 186 nM; under setting [4], 9.18 nM.

In the case of “GUUACACAUGAGGAUCACCCAUGUAAGGAUAUGCUGCGGUCGCGAAAACGUGACUGCAGCAGAAGGUACACAUG”, the “apparent Kd” value is 119 nM under setting [1] and 121 nM under setting [2].

Regarding “ACUAAUAAGUGAGGAUAUACAUAAUUCAUAUCAGUAGAAGGCACAAUCCUCUUUACAUGAGGAUCACCCAUGUUAUAUAUAUAA”, the “apparent Kd” value by setting is: under setting [1], 73.8 nM; under setting [2], 194 nM.

In the case of “AAAUAGCGAGGAUAUACAUGAGGAUCACCCAUGUGGACUGAUGUAGCAUGUUUCAGUGGUAGAAGGUGCUCAAA”, the “apparent Kd” value is, setting by setting: under setting [1], 112 nM; under setting [2], 100 nM.

Take “GCAAUAGCAUGAGGAUAUGUUGGAGUUUAGACAGCAGAAGGCAUGUCAUAAGACAUGAGGAUCACCCAUGUAAUUACAAUAGCA”: the “apparent Kd” value is, setting by setting: under setting [3], 32.7 nM; under setting [4], 12.1 nM.

In the case of “GGGUACAUCGGAGGAUAUAAUGUAAAUACAUGAGGAUCACCCAUGUCGAUGGAGACAUCGGAGAUUGAGAAGGCCGAUGUACCG”, the “apparent Kd” value stood at 110 nM under setting [3] and 38.4 nM under setting [4].

Turning to “GGAUAGGACAGAGGAUAUACGUGCUAGAGAUACUAGCAAAAUUUCCUCACAUGAGGAUCACCCAUGUAGAAGGCUGUACUAUCG”, the “apparent Kd” value under setting [1] was determined as 15.2 nM and the “apparent Kd” value under setting [2] came out at 202 nM.

As for “GGGUAGAUCCGAGGAUAUACAAUCCGGAAACGGUACAUGAGGAUCACCCAUGUAGAAGGCGGAUCUACAGGUACUAAAGUAGGG”, the “apparent Kd” value under setting [1] stood at 16 nM and the “apparent Kd” value under setting [2] is 14.2 nM.

As to “UGGUACAUGGGAGGAUAUCCUCAAGACAUGAGGAUCACCCAUGUAAAUUAUAAGCCGAAAGGCAUGGAGAAGGCCCAUGUACCU”, the “apparent Kd” value by setting is: under setting [3], 96.3 nM; under setting [4], 20.2 nM.

In the case of “CAGGUAGACUGAGGAUAUACAGACCUAGUCUAUCUAGGUCAAUUAACCACAUGAGGAUCACCCAUGUAGAAGGCAGUCUGCCUG”, the “apparent Kd” value is, setting by setting: under setting [1], 15.9 nM; under setting [2], 21.4 nM.

With “CUAAAUCAUGUAGGAUAUGGAUGGCGAAGCUACCCAGAAGGACAUGAGGAUCACCCAUGUCAGAACGUCUGCGUUCAGACGUUG”, the “apparent Kd” value runs as follows: under setting [1], 35.7 nM; under setting [2], 217 nM.

Turning to “ACUAGAUGAGGAUAUACACAUUUUAGUGUUCCUCUAGAUUAACAUGAGGAUCACCCAUGUAGAAGGCAUCAUUU”, the “apparent Kd” value under setting [1] is 78.5 nM and the “apparent Kd” value under setting [2] is 231 nM.

On to “UACAAUGGAGGAUAUAUGGUCAUACACAUGAGGAUCACCCAUGUCGCGAGUCGUGUAUCCAUAGAAGGCUGUAGUG”, for which the “apparent Kd” value is 13.7 nM under setting [1] and 15.6 nM under setting [2].

Turning to “GCAAUCGCAUGAGGAUAUGCUGGAGUUUAGACAGCAGAAGGCAUGUCAUAAGACAUGAGGAUCACCCAUGUAGUUACAAUGGCA”, the “apparent Kd” value under setting [3] was 41 nM and the “apparent Kd” value under setting [4] is 11.9 nM.

Take “AGCCAAGCAGGAUAUGCACGUAAUAACAUGAGGAUCACCCAUGUGACCGAUUUAUGUUCUGCAGAAGGGCUUGGAA”: the “apparent Kd” value under setting [1] is 60.3 nM and the “apparent Kd” value under setting [2] is 63.5 nM.

In the case of “UCGGCGCGAGGAUAUACGUUUGCGCUUUUUCGUUUUUGUGUACAUGAGGAUCACCCAUGUAGAAGGCGCGCCGC”, the “apparent Kd” value runs as follows: under setting [1], 16.4 nM; under setting [2], 19.8 nM.

Regarding “GCCUUAUCUGUCAGGAUAUACAAUAAUUUUUUUUUGUAGAAGGGACAUGAGGAUCACCCAUGUACAUUACAUUG”, the “apparent Kd” value under setting [1] is 40 nM and the “apparent Kd” value under setting [2] stood at 201 nM.

For “AGGAGUAAAGGGAAUAACAUGAGGAUCACCCAUGUAUGGGAGAGAAGGCAGAUCGGAGGACGAUCUGAGGAUAUUUAAACUCUA”, the “apparent Kd” value is, setting by setting: under setting [3], 72.5 nM; under setting [4], 16.8 nM.

Take “UGUGUGUGGCAGGAUAUGCCGGUAGUAGGACGGGUAGAAGGGUCUACAUGAGGAUCACCCAUGUGGCCGGUUGG”: the “apparent Kd” value by setting is: under setting [1], 17.7 nM; under setting [2], 17.7 nM.

For the sequence “GAGGUAUAAGGAUAUACAUAGAUACAGACACAUGUUCAAGUACAUGAGGAUCACCCAUGUAGAAGGUAUAUAUC”, the “apparent Kd” value is, setting by setting: under setting [1], 33.6 nM; under setting [2], 30.6 nM.

On to “GUGCACACUCGAGGAUAUCGGAGUUUUCUCCUUCGAGAAGGCGAUUCGUGCCGUGUUAUUCUGGACAUGAGGAUCACCCAUGUG”, for which the “apparent Kd” value is, setting by setting: under setting [3], 110 nM; under setting [4], 36.5 nM.

With “AAAUUUAACGAAGGAUAUGGUUACAUGAGGAUCACCCAUGUGUGCCUUGUGAUUUUGUUUAAGUUCCAGAAGGUCGUAUACAUA”, the “apparent Kd” value was 26.4 nM under setting [1] and 168 nM under setting [2].

Take “CGUACGUCAGGAUAUCUGAUGUCUAACUUCGGUUAGACAUCAGAGAAGGGACAUGAGGAUCACCCAUGUACGAG”: the “apparent Kd” value amounted to 88.3 nM under setting [1] and 105 nM under setting [2].

In the case of “AUUACCAGAGGAUAUGCGAGGGUGUACCUCCCACAGCGAAAACAUGAGGAUCACCCAUGUAGAAGGCUGAACAU”, the “apparent Kd” value under setting [1] came to 56.7 nM and the “apparent Kd” value under setting [2] came to 46.3 nM.

In the case of “UCCUGGCGAGGAUAUACAAAGAUUUUUUCGUUUUGUUACGAACAUGAGGAUCACCCAUGUAGAAGGUGCUGCUG”, the “apparent Kd” value by setting is: under setting [1], 204 nM; under setting [2], 193 nM.

As for “GCGUAACAUGAGGAUCACCCAUGUACUCGAGAAUUCGAGUGUAGAAGGGUGACCGGUCGUUUGGCACAGGAUAUACACGCUGUG”, the “apparent Kd” value by setting is: under setting [3], 31.5 nM; under setting [4], 12 nM.

As to “UGAUCAAAUGUCAGGAUAUGCUGUUGGAAACAACAGCAGAAGGGACAUGAGGAUCACCCAUGUCUUGUCGAUUU”, the “apparent Kd” value runs as follows: under setting [1], 21.4 nM; under setting [2], 112 nM.

With “CUUUUGUGAGGAUAUCAGUAGUAAAAAAAUAUAAUUACUACUGAGAAGGCACAUGAGGAUCACCCAUGUUCCUC”, the “apparent Kd” value is, setting by setting: under setting [1], 36.8 nM; under setting [2], 267 nM.

For “GGUACUCAAAGAGUACGGAGUCGAACAUGAGGAUCACCCAUGUAGGAUAUGCGAGUUUUGAAUUUGCAGAAGGACAUUUGCAGC”, the “apparent Kd” value is, setting by setting: under setting [1], 9.62 nM; under setting [2], 11.2 nM.

As for “GUAGCUAUCGGAGGAUAUUCAUGAUACAUGAGGAUCACCCAUGUUAAAGUGGGAGAAGGCCGAUAGCUACAAGAGCGAAAGCUC”, the “apparent Kd” value was determined as 44.8 nM under setting [3] and 6.87 nM under setting [4].

These data come from the EternaBench riboswitch data.
